Source: PubChem BioAssay
Active and inactive are the calls of the source.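 Rule for the calls, unless noted: active = viability at or under a set limit in both replicates, limit being median viability minus 3 SD (cut at about 48% in these data, passing the limit was not always enough); inconclusive = at or under the limit in just one replicate; inactive = at or above the limit in both replicates.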

Legend:
[1] = Her2 expression decrease, cell viability multiplex – SKBR3 breast tumor cells, AlphaScreen, ATP viability, primary screen (AID 461;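 active = Her2 level under about 52% in both replicate screens, with viability over 70% of control, limit read from the data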;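 for Her2 level: lower value means less Her2 protein in the cells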;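 for viability: percent of carrier control wells set as 100% viability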); conditions: SKBR3 Her2 protein level, 18-24 h, measured here: SKBR3 viability, ATP luminescence, at 10 µM
[2] = target: Receptor tyrosine-protein kinase erbB-2 (Homo sapiens) (UniProt P04626); assay: as above; conditions: 18-24 h, at 10 µM, stronger effect = lower value
Sequence of Receptor tyrosine-protein kinase erbB-2 (Homo sapiens) (P04626 whole entry, looked up): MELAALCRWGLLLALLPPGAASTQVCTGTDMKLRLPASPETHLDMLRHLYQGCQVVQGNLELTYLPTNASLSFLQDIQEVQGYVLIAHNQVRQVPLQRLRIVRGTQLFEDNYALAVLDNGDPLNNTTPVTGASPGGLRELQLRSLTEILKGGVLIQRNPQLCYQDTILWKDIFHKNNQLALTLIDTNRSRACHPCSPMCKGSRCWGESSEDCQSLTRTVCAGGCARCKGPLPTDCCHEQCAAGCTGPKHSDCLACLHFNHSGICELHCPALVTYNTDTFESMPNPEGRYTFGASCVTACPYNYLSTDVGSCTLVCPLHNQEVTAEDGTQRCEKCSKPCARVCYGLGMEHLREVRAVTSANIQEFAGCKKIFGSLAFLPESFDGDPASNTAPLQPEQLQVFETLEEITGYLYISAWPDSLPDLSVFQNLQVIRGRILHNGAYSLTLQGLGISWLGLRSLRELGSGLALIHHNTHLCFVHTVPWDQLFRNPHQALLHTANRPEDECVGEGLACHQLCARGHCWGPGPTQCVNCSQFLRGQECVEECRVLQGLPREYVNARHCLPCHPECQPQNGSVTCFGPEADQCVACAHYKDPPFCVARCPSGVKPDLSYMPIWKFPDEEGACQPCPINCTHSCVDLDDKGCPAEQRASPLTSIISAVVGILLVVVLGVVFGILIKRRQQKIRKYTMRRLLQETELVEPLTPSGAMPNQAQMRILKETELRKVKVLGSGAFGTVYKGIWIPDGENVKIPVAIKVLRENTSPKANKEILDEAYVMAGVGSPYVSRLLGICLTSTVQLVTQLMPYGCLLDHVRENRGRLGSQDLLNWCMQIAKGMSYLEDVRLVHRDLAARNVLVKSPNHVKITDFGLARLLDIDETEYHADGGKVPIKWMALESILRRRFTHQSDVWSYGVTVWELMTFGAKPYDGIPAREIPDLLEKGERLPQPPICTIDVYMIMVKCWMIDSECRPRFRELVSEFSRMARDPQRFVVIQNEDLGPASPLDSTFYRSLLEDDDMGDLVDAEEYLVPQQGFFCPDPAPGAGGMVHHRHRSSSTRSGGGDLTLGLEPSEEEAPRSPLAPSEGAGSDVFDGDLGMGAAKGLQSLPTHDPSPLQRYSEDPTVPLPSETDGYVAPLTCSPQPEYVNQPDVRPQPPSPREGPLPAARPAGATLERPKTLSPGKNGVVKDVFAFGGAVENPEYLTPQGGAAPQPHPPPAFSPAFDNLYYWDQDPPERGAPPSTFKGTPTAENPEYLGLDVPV

[3] = reduced viability of SK-BR-3 breast cancer cells – cell-based, 24 h, human, pilot screen (AID 572;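 active = viability at or below 10% of carrier control in both of two separate runs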;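 note: compound exposure lasted between 18 and 24 h rather than exactly 24 h; 100% = carrier-treated control wells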); conditions: SK-BR-3 viability, CellTiter-Glo luminescence, at 10 µM, stronger effect = lower value
[4] = HUVEC growth inhibition – cell-based, human, primary screen (AID 575;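 active = viability at or below 30% in both replicate assays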;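 note: 100% = median of untreated cell wells with 0.1% DMSO on each plate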); conditions: HUVEC proliferation, CellTiter-Glo luminescence, 72 h; at 10 µM; stronger effect = lower value
How it was run: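 Material: primary human umbilical vein endothelial cells / Schedule: 72 h exposure, 37 °C, 5% CO2, 30 min RT equilibration / Signal: ATP-based CellTiter-Glo luminescent read / Read-out basis: percent of median DMSO-control luminescence / Control set: 32 DMSO-only cell-control wells (high), 32 MePR drug-control wells (low) per plate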

[5] = H69AR cell proliferation blockers – human, duplicate replicates, primary screen (AID 580); conditions: H69AR lung tumor cells viability, ATP luminescence, 72 h; at 10 µM; stronger effect = lower value;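 note: 100% = mean luminescence of untreated wells and 0% = no signal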
[6] = MRP1 drug-resistance reversers in H69AR cells – cell-based, doxorubicin co-treatment, pilot screen (AID 601;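 active = viability loss from added drug above about 55%, and viability with drug at most 40%, in both replicates, limit read from the data, passing the limit was not always enough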); conditions: CellTiter-Glo, 72 h, at 10 µM; for differential viability (reversal): stronger effect = higher value
[7] = yeast transport mutant growth inhibition pilot in 384-well plates, post-Golgi transport modulator project (AID 636; in the data active = inhibition above about 31%); conditions: absorbance 615 nm, about 18 h, stronger effect = higher value
[8] = growth suppression of yeast trafficking mutant, preliminary HTS, modulators of trafficking downstream of Golgi apparatus project, 1536-format plate, OD 615 nm (AID 637; in the data active = inhibition above about 30%); conditions: yeast transport mutant growth, absorbance 615 nm, 18 h; stronger effect = higher value
[9] = H69AR cells + 2 uM doxorubicin, measured here: viability with 2 uM doxorubicin, stronger effect = lower value
[10] = H69AR cells, compound alone cytotoxicity

Structure (SMILES) | viability [1] | Her2 level [2] | viability [3] | viability [4] | viability [5] | differential viability (reversal) ([6]; H69AR cells + 2 uM doxorubicin) | viability [6, 9] | viability [6, 10] | inhibition [7] | inhibition [8]
COc1ccccc1C(=O)n1nc(-c2ccccc2)nc1N | 91% | 90% (inactive) | 91% (inactive) | 110% (inactive) | 87.9% (inactive) | -2.62% (inactive) | 90.5% | 87.9% | -3.29% (inactive) | 3.77% (inactive)
COc1ccccc1N1CCN(C(=O)c2ccc(CS(=O)(=O)c3ccccc3OC)o2)CC1 | 90.5% | 104% (inactive) | 90.5% (inactive) | 85.1% (inactive) | 76.2% (inactive) | -11.9% (inactive) | 88.1% | 76.2% | -5.39% (inactive) | -0.32% (inactive)
C=CCSc1ncccc1C(=O)O | 89.5% | 104% (inactive) | 89.5% (inactive) | 98.4% (inactive) | 97.1% (inactive) | 8.72% (inactive) | 88.3% | 97.1% | -1.32% (inactive) | -7.42% (inactive)
Cc1ccc(NS(=O)(=O)c2cn(C)cn2)cc1 | 95% | 88% (inactive) | 95% (inactive) | 100% (inactive) | 92.7% (inactive) | 5.86% (inactive) | 86.8% | 92.7% | -2.63% (inactive) | 2.36% (inactive)
CCOc1cc(C2C(C(=O)c3ccccc3)=C(C(=O)OC)Nc3nnnn32)ccc1O (stereo not given) | 113% | 96% (inactive) | 113% (inactive) | 91.6% (inactive) | 97.6% (inactive) | 16.4% (inactive) | 81.2% | 97.6% | -1.84% (inactive) | -5.45% (inactive)
O=C(COC(=O)C1CCN(S(=O)(=O)c2cccs2)CC1)c1cc2ccccc2o1 | 104% | 83% (inactive) | 104% (inactive) | 91.9% (inactive) | 96.2% (inactive) | 2.38% (inactive) | 93.8% | 96.2% | -2.19% (inactive) | -0.63% (inactive)
Cc1cc(NC(=O)NC(=O)c2cccc(OC(F)(F)C(F)F)c2)n[nH]1 | 99.5% | 94% (inactive) | 99.5% (inactive) | 80.4% (inactive) | 85.2% (inactive) | -12.8% (inactive) | 98% | 85.2% | -3.73% (inactive) | 20% (inactive)
Cc1cc(-c2nc3ncccc3o2)ccc1N | 99% | 76.5% (inactive) | 99% (inactive) | 92.6% (inactive) | 90.4% (inactive) | 6.33% (inactive) | 84% | 90.4% | -2.37% (inactive) | 11% (inactive)
CCCN1C2CCCC1CC(NC(=O)c1ccccc1F)C2 (stereo not given) | 99% | 96.5% (inactive) | 99% (inactive) | 94.2% (inactive) | 106% (inactive) | 19.6% (inactive) | 86% | 106% | -4.93% (inactive) | 5.4% (inactive)
N#Cc1nc(-c2ccco2)oc1NCc1ccco1 | 94% | 89% (inactive) | 94% (inactive) | 89.3% (inactive) | 100% (inactive) | 8.27% (inactive) | 92% | 100% | -4.13% (inactive) | -8.25% (inactive)
CNC(=O)CC(C(=O)O)c1ccc(OCC(C)C)cc1 (stereo not given) | 90.5% | 102% (inactive) | 90.5% (inactive) | 84.4% (inactive) | 93.9% (inactive) | 4.75% (inactive) | 89.2% | 93.9% | -2.11% (inactive) | 9.84% (inactive)
Cc1ccc(C(=O)CCC2CCCC2=O)cc1 (stereo not given) | 90.5% | 102% (inactive) | 90.5% (inactive) | 111% (inactive) | 89% (inactive) | 0.57% (inactive) | 88.4% | 89% | -4.73% (inactive) | -2.67% (inactive)
Cc1ccccc1N1OC2C(=O)N(c3ccc(F)cc3)C(=O)C2C1c1ccccn1 (stereo not given) | 130% | 116% (inactive) | 130% (inactive) | 115% (inactive) | 91.4% (inactive) | 9.9% (inactive) | 81.5% | 91.4% | -5.58% (inactive) | -2.86% (inactive)
Cc1ccc(CN2C(=O)CCC2C(=O)NCCCN2CCC(C)CC2)cc1 (stereo not given) | 98.5% | 88.5% (inactive) | 98.5% (inactive) | 93.7% (inactive) | 103% (inactive) | 2.18% (inactive) | 101% | 103% | -5.73% (inactive) | 6.89% (inactive)
O=C(c1cccn2c(=O)c3cc(Cl)ccc3nc12)N1CCOCC1 | 95.5% | 104% (inactive) | 95.5% (inactive) | 98% (inactive) | 116% (inactive) | 20.2% (inactive) | 96% | 116% | -3.2% (inactive) | -5.32% (inactive)
COC(=O)c1sc(N2C(=O)C(O)=C(C(=O)c3ccc(C)o3)C2c2ccc(F)cc2)nc1C (stereo not given) | 95% | 81.5% (inactive) | 95% (inactive) | 113% (inactive) | 135% (inactive) | 61.4% (inactive) | 73.8% | 135% | -1.08% (inactive) | -1.48% (inactive)
Cc1cc(C)nc(NC(=O)c2c(-c3c(Cl)cccc3Cl)noc2C)n1 | 84% | 98.5% (inactive) | 84% (inactive) | 94% (inactive) | 85.1% (inactive) | -5.23% (inactive) | 90.3% | 85.1% | -7.73% (inactive) | -6.03% (inactive)
O=S(=O)(CCOc1ccccc1)c1nc2ccccc2[nH]1 | 104% | 18.5% (active) | 104% (inactive) | 54.7% (inactive) | 1.98% (active) | 0.22% (inactive) | 1.77% | 1.98% | -3.95% (inactive) | 3.11% (inactive)
CC(C)Cn1c(-c2ccc(F)cc2)n[nH]c1=S | 114% | 98.5% (inactive) | 114% (inactive) | 80% (inactive) | 88.8% (inactive) | 8.11% (inactive) | 80.7% | 88.8% | -5% (inactive) | -1.33% (inactive)
COCCNC(=O)CC(NS(=O)(=O)c1ccc(NC(C)=O)cc1)C(C)C (stereo not given) | 97% | 122% (inactive) | 97% (inactive) | 81.2% (inactive) | 95.1% (inactive) | 11.4% (inactive) | 83.7% | 95.1% | -4.74% (inactive) | 5% (inactive)
COc1ccccc1C1c2c(oc3ccc(Cl)cc3c2=O)C(=O)N1c1cc(C)on1 (stereo not given) | 86.5% | 82.5% (inactive) | 86.5% (inactive) | 70.7% (inactive) | 72.2% (inactive) | -3.51% (inactive) | 75.7% | 72.2% | -2.93% (inactive) | 8.71% (inactive)
Clc1ccc(Cl)c(-c2ccc(/C=N/c3ncn[nH]3)o2)c1 | 105% | 81% (inactive) | 105% (inactive) | 64.5% (inactive) | 72.8% (inactive) | -11.9% (inactive) | 84.8% | 72.8% | -6.8% (inactive) | 4.59% (inactive)
O=C(NCc1ccccn1)c1cccs1 | 97% | 80.5% (inactive) | 97% (inactive) | 92.4% (inactive) | 105% (inactive) | 11.9% (inactive) | 92.8% | 105% | -7.43% (inactive) | 4.1% (inactive)
CC(C)CCNC(=O)C(c1cccs1)N(CC1CCCO1)C(=O)Cn1nnc2ccccc21 (stereo not given) | 116% | 112% (inactive) | 116% (inactive) | 96.2% (inactive) | 89.8% (inactive) | 4.32% (inactive) | 85.5% | 89.8% | -5.71% (inactive) | -6.33% (inactive)
Clc1ccccc1OCc1nn2c(-c3ccncc3)nnc2s1 | 114% | 75.5% (inactive) | 114% (inactive) | 78.6% (inactive) | 98.2% (inactive) | 5.55% (inactive) | 92.7% | 98.2% | -5.95% (inactive) | 2.67% (inactive)
CCOC(=O)N1CCN(C(=O)CN2C(=O)COc3ccc(C)cc32)CC1 | 98% | 94.5% (inactive) | 98% (inactive) | 95.7% (inactive) | 94.2% (inactive) | 1.89% (inactive) | 92.3% | 94.2% | -2.89% (inactive) | 6% (inactive)
Cc1cc(NC(=O)CCC(=O)N(CC(=O)NC2CCCC2)Cc2ccc(F)cc2)no1 | 101% | 94% (inactive) | 101% (inactive) | 88.9% (inactive) | 95.6% (inactive) | 12.9% (inactive) | 82.7% | 95.6% | -5.87% (inactive) | -5.08% (inactive)
O=C(CSc1ncnc2sc3c(c12)CCCCC3)NCc1ccco1 | 92.5% | 61% (inactive) | 92.5% (inactive) | 41.3% (inactive) | 18% (active) | -52.1% (inactive) | 70.1% | 18% | -2.63% (inactive) | -3.65% (inactive)
Cc1cccn2c(=O)c3cc(C#N)c(=O)n(CCCN4CCOCC4)c3nc12 | 88.5% | 85% (inactive) | 88.5% (inactive) | 99.8% (inactive) | 102% (inactive) | 20% (inactive) | 82.2% | 102% | -3.51% (inactive) | 1.83% (inactive)
